This note sets out measurements from ChEMBL document CHEMBL4304818, “1,3,4-Oxadiazol-2-ylbenzenesulfonamides as privileged structures for the inhibition of monoamine oxidase B” (Bioorg Med Chem Lett, 2019).

The target of data set [1] is T1, Amine oxidase [flavin-containing] A (Homo sapiens, UniProt P21397).
T1 sequence (P21397 whole entry): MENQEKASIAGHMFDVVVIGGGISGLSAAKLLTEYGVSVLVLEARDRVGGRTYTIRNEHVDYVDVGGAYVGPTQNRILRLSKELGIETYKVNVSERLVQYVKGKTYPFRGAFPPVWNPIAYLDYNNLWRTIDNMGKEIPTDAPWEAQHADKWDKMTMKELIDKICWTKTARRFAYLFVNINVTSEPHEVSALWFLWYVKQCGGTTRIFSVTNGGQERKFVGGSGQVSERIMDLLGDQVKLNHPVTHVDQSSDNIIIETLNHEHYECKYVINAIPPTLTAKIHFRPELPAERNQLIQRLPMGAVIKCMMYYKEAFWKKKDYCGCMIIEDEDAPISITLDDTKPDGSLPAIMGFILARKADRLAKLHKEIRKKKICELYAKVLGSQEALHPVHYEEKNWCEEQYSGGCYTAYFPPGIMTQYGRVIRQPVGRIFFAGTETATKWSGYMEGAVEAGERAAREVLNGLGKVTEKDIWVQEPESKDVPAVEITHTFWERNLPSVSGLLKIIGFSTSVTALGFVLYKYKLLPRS
Description: Inhibition of human recombinant MAO-A expressed in insect cells microsomes assessed as inhibition of 4-hydroxyquinoline formation using kynuramine as substrate incubated for 20 mins by fluorescence spectrophotometry analysis. A digest of the protocol:
(§1)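 Recombinant human MAO-A and MAO-B as enzyme sources with kynuramine as non-selective substrate; product 4-hydroxyquinoline read by fluorescence spectrophotometry. Activity measured across a range of inhibitor concentrations, sigmoidal rate vs log[inhibitor] curves fitted for IC50; triplicate measurements, mean ± SD. Top concentration tested 100 µM. SI taken as IC50(MAO-A)/IC50(MAO-B).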

The target of data set [2] is T2, Amine oxidase [flavin-containing] B (Homo sapiens, UniProt P27338).
T2 sequence (P27338 whole entry): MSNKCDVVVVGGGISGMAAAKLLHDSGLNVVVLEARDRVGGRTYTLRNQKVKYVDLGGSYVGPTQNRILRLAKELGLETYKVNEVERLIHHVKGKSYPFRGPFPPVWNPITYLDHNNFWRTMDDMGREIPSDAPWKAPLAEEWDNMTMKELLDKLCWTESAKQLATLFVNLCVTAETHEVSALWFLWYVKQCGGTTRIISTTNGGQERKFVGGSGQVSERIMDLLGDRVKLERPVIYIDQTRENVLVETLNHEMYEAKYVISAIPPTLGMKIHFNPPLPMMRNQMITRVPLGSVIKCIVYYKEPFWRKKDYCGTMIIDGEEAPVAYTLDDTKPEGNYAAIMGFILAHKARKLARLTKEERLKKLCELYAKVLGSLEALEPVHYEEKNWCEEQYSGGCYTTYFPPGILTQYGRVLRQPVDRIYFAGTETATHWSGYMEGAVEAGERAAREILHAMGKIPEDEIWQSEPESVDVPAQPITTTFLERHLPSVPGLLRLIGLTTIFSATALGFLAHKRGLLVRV
The format is cell-based.

Data set [3] is filed under the species Homo sapiens. Kind of data set: Selectivity index, ratio of IC50 for human recombinant MAO-A expressed in insect cells microsomes to IC50 for human recombinant MAO-B expressed in insect cells microsomes. A digest of the protocol:
as §1

Data set [4] addresses T2, Amine oxidase [flavin-containing] B. Kind of data set: Reversible inhibition of human recombinant MAO-B expressed in insect cells microsomes assessed as enzyme residual activity preincubated at concentration of 4 times IC50 with enzyme for 15 mins followed by dialysis of enzyme-inhibitor mixture for 24 hrs followed by twofold dilution and incubation at concentration of 2 times IC50 with enzyme for 20 mins using kynuramine as substrate by fluorescence ….

The target is the same in data set [5]. Kind of data set: Inhibition of human recombinant MAO-B expressed in insect cells microsomes assessed as enzyme residual activity preincubated at concentration of 4 times IC50 with enzyme for 24 hrs followed by twofold dilution and incubation at concentration of 2 times IC50 with enzyme for 20 mins using kynuramine as substrate by fluorescence spectrophotometry (reference value: 100%).

Where only a bound is given, the exact number is not on record here.

For the molecule `NS(=O)(=O)c1cc(-c2nnc(-c3ccccc3)o2)ccc1Cl`, the 50% inhibitory concentration (IC50) is above 100 µM in data set [1] and 0.439 µM in data set [2]. Besides, in data set [3], the Ratio IC50 is above 228.

In the case of `NS(=O)(=O)c1ccc(-c2nnc(-c3ccc(Cl)cc3)o2)cc1`, the values for the IC50 in data set [1] and in data set [2] were 68 µM and 0.048 µM, respectively. The Ratio IC50 in data set [3] came out at 1420.

For `N#Cc1ccc(-c2nnc(-c3ccc(S(N)(=O)=O)cc3)o2)cc1`, the concentration for half-maximal inhibition (IC50) in data set [1] was 24.3 µM; in data set [2], 0.318 µM. Moreover, the Ratio IC50 in data set [3] worked out at 76.

As to `NS(=O)(=O)c1cccc(-c2nnc(-c3ccc(F)cc3)o2)c1`, the half-inhibitory concentration (IC50) in data set [1] was determined as 34.4 µM; in data set [2] it was 0.975 µM. Moreover, in data set [3], the Ratio IC50 was determined as 35.

On to `NS(=O)(=O)c1ccc(-c2nnc(-c3ccc(Cl)c(Cl)c3)o2)cc1`, for which the Activity in data set [4] was found to be 60%; in data set [5], 44%.

With `NS(=O)(=O)c1ccc(C(=O)NNC(=O)c2ccc(Cl)cc2)cc1`, the half-inhibitory concentration (IC50) came out at 55.9 µM in data set [1] and 11.7 µM in data set [2]. For the same molecule, in data set [3], the Ratio IC50 was 4.8.

In the case of `NS(=O)(=O)c1ccc(C(=O)NNC(=O)c2ccccc2)cc1`, the IC50 in data set [1] was 62.8 µM; in data set [2], above 100 µM. For the same molecule, the Ratio IC50 in data set [3] was below 0.6.

With `NS(=O)(=O)c1ccc(-c2nnc(-c3ccc(F)cc3)o2)cc1`, the IC50 in data set [1] was 83.8 µM; in data set [2] it was 0.079 µM. For the same molecule, the Ratio IC50 in data set [3] turned out to be 1060.

For the molecule `NS(=O)(=O)c1ccc(-c2nnc(-c3ccccc3)o2)cc1`, the 50% inhibitory concentration (IC50) in data set [1] is 63.9 µM; in data set [2], 0.168 µM. Further, the Ratio IC50 in data set [3] came to 380.

For the molecule `N#Cc1ccc(C(=O)NNC(=O)c2ccc(S(N)(=O)=O)cc2)cc1`, the IC50 in data set [1] stood at 16.1 µM; in data set [2] it was 1.17 µM. Further, in data set [3], the Ratio IC50 turned out to be 14.

As for `Cc1ccc(-c2nnc(-c3cccc(S(N)(=O)=O)c3)o2)cc1`, the IC50 in data set [1] came to 61.4 µM; in data set [2], 0.571 µM. For the same molecule, the Ratio IC50 in data set [3] stood at 108.

Turning to `NS(=O)(=O)c1cccc(-c2nnc(-c3ccc(Cl)cc3)o2)c1`, the IC50 in data set [1] is above 100 µM; in data set [2], 0.21 µM. For the same molecule, the Ratio IC50 in data set [3] was above 476.

Take `NS(=O)(=O)c1ccc(C(=O)NNC(=O)c2ccc(F)cc2)cc1`: the results for the IC50 in data set [1] and in data set [2] were 39.6 µM and above 100 µM, respectively. Besides, the Ratio IC50 in data set [3] is below 0.4.

Turning to `Cc1ccc(-c2nnc(-c3ccccc3)o2)cc1S(N)(=O)=O`, the IC50 in data set [1] is above 100 µM; in data set [2] it was 0.767 µM. The Ratio IC50 in data set [3] is above 130.

On to `NS(=O)(=O)c1ccc(C(=O)NNC(=O)c2ccc(Cl)c(Cl)c2)cc1`, for which the IC50 came out at 13.6 µM in data set [1] and 10.1 µM in data set [2]. Besides, the Ratio IC50 in data set [3] was 1.3.

A word on the IC50: it is the point on the concentration scale where inhibition reaches its midpoint.
